Assay results pooled from the literature.
Compare with care: the assays were run in different laboratories.
Observed: parasite growth

Structure (SMILES) | organism | test | setting | IC50
COc1cc(O)c(CC=C(C)C)c(O)c1C(=O)/C=C/c1ccc(O)cc1 | Leishmania amazonensis | MTT | 72 h, promastigote | 47.2 µM
COc1ccc(Sc2ccccc2)c(OC)c1OC | Leishmania braziliensis | MTT | 24 h, promastigote | 14.3 µM
C=C1C[C@@]23CC[C@H]4[C@@](C)(CCC[C@@]4(C)C(=O)O)[C@@H]2CC[C@@H]1C3 | Leishmania amazonensis | – | 72 h, promastigote | 28 µg/mL
Oc1ccc(/C=C/c2cc(O)cc(O)c2)cc1 | Leishmania amazonensis | imaging | 48 h, intracellular, amastigote | 14 µM
CC(C)(C)CC(C)(C)Nc1c(-c2ccccc2)nc2ncccn12 | Leishmania amazonensis | MTT | 72 h, promastigote | 50.3 µM
COc1ccc([S+]([O-])c2ccc(C)cc2)c(OC)c1OC (stereo not drawn) | Leishmania braziliensis | MTT | 24 h, promastigote | 67.2 µM
CC(C)(C)CC(C)(C)Nc1c(-c2cccc([N+](=O)[O-])c2)nc2ncccn12 | Leishmania amazonensis | MTT | 72 h, promastigote | > 100 µM
C=C1CC[C@@H]2[C@](C)(CCC[C@]2(C)C(=O)O)[C@H]1CC/C(C)=C/C(=O)O | Leishmania amazonensis | – | 72 h, promastigote | 28 µg/mL
CCCCCCCCCCCCCCCCOP(=O)([O-])OCC[N+](C)(C)C | Leishmania amazonensis | MTT | 72 h, promastigote | 15.1 µM
COc1ccc(Sc2ccc(OC)c(OC)c2OC)cc1 | Leishmania braziliensis | MTT | 24 h, promastigote | 28 µM
C=C1CC[C@@H]2C(C)(C)CCC[C@@]2(C)[C@@H]1CC/C(C)=C/C(=O)OC | Leishmania amazonensis | – | 72 h, promastigote | 6 µg/mL
CC(C)(C)CC(C)(C)Nc1c(-c2cccs2)nc2ncccn12 | Leishmania amazonensis | MTT | 72 h, promastigote | > 100 µM
